In ChEMBL document CHEMBL4251558, “Synthesis and preliminary antiproliferative activity of new pteridin-7(8H)-one derivatives” (Eur J Med Chem, 2018):
Activity calls are given as the source filed them. The calls are words filed in the database; no cut-off is given here.

test system: MKN-45; assay: Cell cycle arrest in human MKN45 cells assessed as accumulation at G2/M phase at 2 uM after 24 hrs by propidium iodide staining-based flow cytometric method (reference value: 1.62%); assay type: functional; conditions: not given
In short: (§1)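 MKN-45 cells exposed to compound at 0, 2, 4 or 8 µM for 24 h. Cells then fixed and stained with PI, and DNA content analysed by flow cytometry to give phase distribution. Run three times; a representative experiment is shown.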

SMILES | Activity [%]
CCCSc1nc(N2CCN(C)CC2)c2ncc(=O)n(Cc3ccccc3)c2n1 | 16.6

test system: MKN-45; assay: Cell cycle arrest in human MKN45 cells assessed as accumulation at G1 phase at 8 uM after 24 hrs by propidium iodide staining-based flow cytometric method (reference value: 58.2%); assay type: functional; conditions: not given; in short: as §1

SMILES | Activity [%]
CCCSc1nc(N2CCN(C)CC2)c2ncc(=O)n(Cc3ccccc3)c2n1 | 6.91

test system: MKN-45; assay: Induction of apoptosis in human MKN45 cells assessed as late apoptotic cells at 8 uM after 24 hrs by Annexin V-FITC/propidium iodide staining-based flow-cytometric method (reference value: 3.99%); assay type: functional; conditions: not given

SMILES | Activity [%]
CCCSc1nc(N2CCN(C)CC2)c2ncc(=O)n(Cc3ccccc3)c2n1 | 23.1

test system: MKN-45; assay: Induction of apoptosis in human MKN45 cells assessed as early apoptotic cells at 2 uM after 24 hrs by Annexin V-FITC/propidium iodide staining-based flow-cytometric method (reference value: 1.31%); assay type: functional; conditions: not given

SMILES | Activity [%]
CCCSc1nc(N2CCN(C)CC2)c2ncc(=O)n(Cc3ccccc3)c2n1 | 15.7

test system: MKN-45; assay: Cell cycle arrest in human MKN45 cells assessed as accumulation at S phase at 8 uM after 24 hrs by propidium iodide staining-based flow cytometric method (reference value: 24.9%); assay type: functional; conditions: not given; in short: as §1

SMILES | Activity [%]
CCCSc1nc(N2CCN(C)CC2)c2ncc(=O)n(Cc3ccccc3)c2n1 | 25.7

test system: MKN-45; assay: Induction of apoptosis in human MKN45 cells assessed as viable cells at 2 uM after 24 hrs by Annexin V-FITC/propidium iodide staining-based flow-cytometric method (reference value: 90.8%); assay type: functional; conditions: MKN-45, 24 h, read-out: Activity

SMILES | viability at 2 µM [%]
CCCSc1nc(N2CCN(C)CC2)c2ncc(=O)n(Cc3ccccc3)c2n1 | 71.4

test system: MKN-45; assay: Cell cycle arrest in human MKN45 cells assessed as accumulation at S phase at 4 uM after 24 hrs by propidium iodide staining-based flow cytometric method (reference value: 24.9%); assay type: functional; conditions: not given; in short: as §1

SMILES | Activity [%]
CCCSc1nc(N2CCN(C)CC2)c2ncc(=O)n(Cc3ccccc3)c2n1 | 24

test system: MKN-45; assay: Cell cycle arrest in human MKN45 cells assessed as accumulation at G2/M phase after 24 hrs by propidium iodide staining-based flow cytometric method; assay type: functional; conditions: not given; in short: as §1

SMILES | Activity
CCCSc1nc(N2CCN(C)CC2)c2ncc(=O)n(Cc3ccccc3)c2n1 | Dose-dependent effect

test system: MKN-45; assay: Induction of apoptosis in human MKN45 cells assessed as viable cells at 4 uM after 24 hrs by Annexin V-FITC/propidium iodide staining-based flow-cytometric method (reference value: 90.8%); assay type: functional; conditions: MKN-45, 24 h, read-out: Activity

SMILES | viability at 4 µM [%]
CCCSc1nc(N2CCN(C)CC2)c2ncc(=O)n(Cc3ccccc3)c2n1 | 73

test system: MKN-45; assay: Cell cycle arrest in human MKN45 cells assessed as accumulation at G2/M phase at 8 uM after 24 hrs by propidium iodide staining-based flow cytometric method (reference value: 1.62%); assay type: functional; conditions: not given; in short: as §1

SMILES | Activity [%]
CCCSc1nc(N2CCN(C)CC2)c2ncc(=O)n(Cc3ccccc3)c2n1 | 40.8

test system: ECa-109 cell line; assay: Antiproliferative activity against human EC109 cells assessed as decrease in cell viability after 48 hrs by MTT assay; assay type: functional, cell-based; conditions: ECa-109, 48 h
In short: (§2)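 Cells in exponential growth seeded at 3000 per well and allowed 24 h. Medium then replaced with fresh medium holding a range of compound concentrations, followed by 48 h incubation. Viability read by MTT at 570 nm. IC50 is the concentration giving 50% inhibition of proliferation, reported as mean ± SD of three independent experiments.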

SMILES | IC50 [µM]
CCCSc1nc(Nc2ccccc2)c2ncc(=O)n(Cc3ccccc3)c2n1 | 19
CCCSc1nc(N2CCN(C)CC2)c2ncc(=O)n(Cc3ccccc3)c2n1 | 9.85

test system: MKN-45; assay: Induction of apoptosis in human MKN45 cells after 24 hrs by Annexin V-FITC/propidium iodide staining-based flow-cytometric method; assay type: functional, cell-based; conditions: not given

SMILES | Activity
CCCSc1nc(N2CCN(C)CC2)c2ncc(=O)n(Cc3ccccc3)c2n1 | Dose-dependent effect

test system: MKN-45; assay: Induction of apoptosis in human MKN45 cells assessed as early apoptotic cells at 4 uM after 24 hrs by Annexin V-FITC/propidium iodide staining-based flow-cytometric method (reference value: 1.31%); assay type: functional; conditions: not given

SMILES | Activity [%]
CCCSc1nc(N2CCN(C)CC2)c2ncc(=O)n(Cc3ccccc3)c2n1 | 9.91

test system: MKN-45; assay: Antiproliferative activity against human MKN45 cells assessed as decrease in cell viability after 48 hrs by MTT assay; assay type: functional, cell-based; conditions: MKN-45, 48 h; in short: as §2

SMILES | IC50 [µM]
CCCSc1nc(Nc2ccccc2)c2ncc(=O)n(Cc3ccccc3)c2n1 | 38.6
CCCSc1nc(N2CCN(C)CC2)c2ncc(=O)n(Cc3ccccc3)c2n1 | 4.32

test system: MKN-45; assay: Induction of apoptosis in human MKN45 cells assessed as formation of apoptotic bodies at 4 to 8 uM after 24 hrs by Hoechst 33258 staining-based fluorescence microscopic method; assay type: functional, cell-based; conditions: not given

SMILES | Activity
CCCSc1nc(N2CCN(C)CC2)c2ncc(=O)n(Cc3ccccc3)c2n1 | Active

test system: MKN-45; assay: Cell cycle arrest in human MKN45 cells assessed as accumulation at G1 phase at 2 uM after 24 hrs by propidium iodide staining-based flow cytometric method (reference value: 58.2%); assay type: functional; conditions: not given; in short: as §1

SMILES | Activity [%]
CCCSc1nc(N2CCN(C)CC2)c2ncc(=O)n(Cc3ccccc3)c2n1 | 42.2

test system: MKN-45; assay: Induction of apoptosis in human MKN45 cells assessed as necrotic cells at 4 uM after 24 hrs by Annexin V-FITC/propidium iodide staining-based flow-cytometric method (reference value: 3.86%); assay type: functional; conditions: not given

SMILES | Activity [%]
CCCSc1nc(N2CCN(C)CC2)c2ncc(=O)n(Cc3ccccc3)c2n1 | 1.02

test system: MGC-803; assay: Antiproliferative activity against human MGC803 cells assessed as decrease in cell viability after 48 hrs by MTT assay; assay type: functional, cell-based; conditions: MGC-803, 48 h; in short: as §2

SMILES | IC50 [µM]
CCCSc1nc(Nc2ccccc2)c2ncc(=O)n(Cc3ccccc3)c2n1 | 36.6
CCCSc1nc(N2CCN(C)CC2)c2ncc(=O)n(Cc3ccccc3)c2n1 | 7.01

test system: MKN-45; assay: Cell cycle arrest in human MKN45 cells assessed as accumulation at G2/M phase at 4 uM after 24 hrs by propidium iodide staining-based flow cytometric method (reference value: 1.62%); assay type: functional; conditions: not given; in short: as §1

SMILES | Activity [%]
CCCSc1nc(N2CCN(C)CC2)c2ncc(=O)n(Cc3ccccc3)c2n1 | 29.2

test system: MKN-45; assay: Induction of apoptosis in human MKN45 cells assessed as chromatin shrinkage at 4 to 8 uM after 24 hrs by Hoechst 33258 staining-based fluorescence microscopic method; assay type: functional, cell-based; conditions: not given

SMILES | Activity
CCCSc1nc(N2CCN(C)CC2)c2ncc(=O)n(Cc3ccccc3)c2n1 | Active

test system: MKN-45; assay: Induction of apoptosis in human MKN45 cells assessed as cleavage of caspases-3 after 24 hrs by Western blot method; assay type: functional, cell-based; conditions: not given
In short: (§3)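 MKN-45 cells treated with a range of concentrations for 24 h. Cells lysed in RIPA buffer with protease inhibitors, and protein measured by BCA assay. Lysates run on SDS-PAGE and transferred to nitrocellulose. Membranes blocked in 5% skim milk for 2 h at RT, incubated with primary antibodies overnight at 4 °C, then secondary antibody (1:5000) for 2 h at RT. Detection by ECL on film.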

SMILES | Activity
CCCSc1nc(N2CCN(C)CC2)c2ncc(=O)n(Cc3ccccc3)c2n1 | Dose-dependent effect

test system: MKN-45; assay: Cell cycle arrest in human MKN45 cells assessed as accumulation at S phase at 2 uM after 24 hrs by propidium iodide staining-based flow cytometric method (reference value: 24.9%); assay type: functional; conditions: not given; in short: as §1

SMILES | Activity [%]
CCCSc1nc(N2CCN(C)CC2)c2ncc(=O)n(Cc3ccccc3)c2n1 | 20.2

test system: MKN-45; assay: Induction of apoptosis in human MKN45 cells assessed as late apoptotic cells at 4 uM after 24 hrs by Annexin V-FITC/propidium iodide staining-based flow-cytometric method (reference value: 3.99%); assay type: functional; conditions: not given

SMILES | Activity [%]
CCCSc1nc(N2CCN(C)CC2)c2ncc(=O)n(Cc3ccccc3)c2n1 | 16

test system: MKN-45; assay: Induction of apoptosis in human MKN45 cells assessed as late apoptotic cells at 2 uM after 24 hrs by Annexin V-FITC/propidium iodide staining-based flow-cytometric method (reference value: 3.99%); assay type: functional; conditions: not given

SMILES | Activity [%]
CCCSc1nc(N2CCN(C)CC2)c2ncc(=O)n(Cc3ccccc3)c2n1 | 11.3

test system: MKN-45; assay: Induction of apoptosis in human MKN45 cells assessed as viable cells at 8 uM after 24 hrs by Annexin V-FITC/propidium iodide staining-based flow-cytometric method (reference value: 90.8%); assay type: functional; conditions: MKN-45, 24 h, read-out: Activity

SMILES | viability at 8 µM [%]
CCCSc1nc(N2CCN(C)CC2)c2ncc(=O)n(Cc3ccccc3)c2n1 | 66.8

test system: MKN-45; assay: Induction of apoptosis in human MKN45 cells assessed as necrotic cells at 8 uM after 24 hrs by Annexin V-FITC/propidium iodide staining-based flow-cytometric method (reference value: 3.86%); assay type: functional; conditions: not given

SMILES | Activity [%]
CCCSc1nc(N2CCN(C)CC2)c2ncc(=O)n(Cc3ccccc3)c2n1 | 2.34

test system: NCI-H1650; assay: Antiproliferative activity against human NCI-H1650 cells assessed as decrease in cell viability after 48 hrs by MTT assay; assay type: functional, cell-based; conditions: NCI-H1650, 48 h; in short: as §2

SMILES | IC50 [µM]
CCCSc1nc(Nc2ccccc2)c2ncc(=O)n(Cc3ccccc3)c2n1 | > 64
CCCSc1nc(N2CCN(C)CC2)c2ncc(=O)n(Cc3ccccc3)c2n1 | 9.92

test system: MKN-45; assay: Cell cycle arrest in human MKN45 cells assessed as accumulation at G1 phase at 4 uM after 24 hrs by propidium iodide staining-based flow cytometric method (reference value: 58.2%); assay type: functional; conditions: not given; in short: as §1

SMILES | Activity [%]
CCCSc1nc(N2CCN(C)CC2)c2ncc(=O)n(Cc3ccccc3)c2n1 | 16.2

test system: MKN-45; assay: Induction of apoptosis in human MKN45 cells assessed as necrotic cells at 2 uM after 24 hrs by Annexin V-FITC/propidium iodide staining-based flow-cytometric method (reference value: 3.86%); assay type: functional; conditions: not given

SMILES | Activity [%]
CCCSc1nc(N2CCN(C)CC2)c2ncc(=O)n(Cc3ccccc3)c2n1 | 1.62

test system: MKN-45; assay: Induction of apoptosis in human MKN45 cells assessed as downregulation of Bcl-2 expression at 4 to 16 uM after 24 hrs by Western blot method; assay type: functional, cell-based; conditions: not given; in short: as §3

SMILES | Activity
CCCSc1nc(N2CCN(C)CC2)c2ncc(=O)n(Cc3ccccc3)c2n1 | Active

test system: MKN-45; assay: Induction of apoptosis in human MKN45 cells assessed as upregulation of Bax expression after 24 hrs by Western blot method; assay type: functional, cell-based; conditions: not given; in short: as §3

SMILES | Activity
CCCSc1nc(N2CCN(C)CC2)c2ncc(=O)n(Cc3ccccc3)c2n1 | Dose-dependent effect

test system: MKN-45; assay: Induction of apoptosis in human MKN45 cells assessed as early apoptotic cells at 8 uM after 24 hrs by Annexin V-FITC/propidium iodide staining-based flow-cytometric method (reference value: 1.31%); assay type: functional; conditions: not given

SMILES | Activity [%]
CCCSc1nc(N2CCN(C)CC2)c2ncc(=O)n(Cc3ccccc3)c2n1 | 7.77

test system: MKN-45; assay: Induction of apoptosis in human MKN45 cells assessed as cell rounding at 4 to 8 uM after 24 hrs by Hoechst 33258 staining-based fluorescence microscopic method; assay type: functional; conditions: not given

SMILES | Activity
CCCSc1nc(N2CCN(C)CC2)c2ncc(=O)n(Cc3ccccc3)c2n1 | Active

test system: MKN-45; assay: Induction of apoptosis in human MKN45 cells assessed as cleavage of caspases-9 after 24 hrs by Western blot method; assay type: functional, cell-based; conditions: not given; in short: as §3

SMILES | Activity
CCCSc1nc(N2CCN(C)CC2)c2ncc(=O)n(Cc3ccccc3)c2n1 | Dose-dependent effect
